This is a sample that favours compounds with a hit; in the whole collection about 1.3% have one here.
HTRA1 inhibitor: blocks human HTRA1 serine peptidase. 340,000 tested, 0.5% active. inhibition, % at 5.96 µM. recombinant HTRA1, FP-rhodamine activity-based probe, fluorescence polarization. AID 504803; in the data active = inhibition above about 36%;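 also: 0% = enzyme with DMSO and 100% = wells lacking enzyme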
Tn7 DDE FP: inhibitors of Tn7 peptide binding to human fibrin DD(E); P02675; FP displacement of FITC-Tn7 peptide from fibrin DD(E); 0% = median of compound wells per plate; inhibition, % at 8.3 µM; 370,000 tested, 0.13% active;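 active = inhibition above the mean of compounds falling within the control limits plus 3 SD of them, cut at about 14% in these data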;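 also: 0% = plate median of compound wells and 100% = 10 µM Aha-Tn7 peptide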
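Also added: labelled Tn7 tracer, 0.1 µM; Assay system: human fibrin DD(E) protein; Amount: 2 µM fibrin DD(E); Schedule: 10 min compound pre-incubation, 3 h probe incubation at room temperature; Repeats: one replicate per compound; Read-out basis: percent inhibition; Measured by: fluorescence polarization of the labelled Tn7 tracer.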
ABHD4 inh: inhibitors of mouse ABHD4; inhibition, % at 8.92 µM; 370,000 tested, 0.54% active; purified mABHD4, FP-Rh probe fluorescence polarization; Q8VD66; AID 720543;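 active = inhibition exceeding the mean over every tested compound plus 3 SD, cut at about 30% in these data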;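 also: 0% = plate median of compound wells and 100% = S159A mutant with DMSO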
Target sequence (Q8VD66 whole entry, looked up): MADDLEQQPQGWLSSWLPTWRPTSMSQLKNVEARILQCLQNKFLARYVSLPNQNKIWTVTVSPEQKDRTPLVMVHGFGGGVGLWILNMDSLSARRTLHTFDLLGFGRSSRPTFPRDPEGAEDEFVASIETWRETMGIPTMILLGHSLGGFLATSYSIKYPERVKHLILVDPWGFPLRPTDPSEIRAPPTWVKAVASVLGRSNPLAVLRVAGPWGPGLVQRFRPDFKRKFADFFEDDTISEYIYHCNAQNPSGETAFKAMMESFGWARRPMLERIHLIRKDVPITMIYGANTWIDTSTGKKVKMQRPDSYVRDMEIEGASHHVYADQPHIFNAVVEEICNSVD
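Assay system: mABHD4 protein; medium: HEPES pH 7.0, NaCl, Pluronic buffer; dosing: 8.92 µM, single dose; schedule: 45 min + 60 min at 25 °C; signal: FP readout, ex 525 nm / em 598 nm; read-out: normalized percent inhibition of probe labeling; repeats: single replicate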
DDE Tn6 FP inh: inhibitors of Tn6 peptide binding to human fibrin DD(E); P02675; Fibrin DD(E) TRITC-Tn6 fluorescence polarization displacement; inhibition, % at 8.3 µM; 370,000 tested, 0.21% active; AID 720509;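 active = inhibition above a per-campaign cutoff: mean of compounds within control limits plus 3 SD, cut at about 15% in these data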;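 also: 0% = median of all compound wells on the plate and 100% = blocking peptide control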
TCR-CD3 inh: blocks the human TCR-CD3 interaction | TAMRA-labeled TCR probe fluorescence, biochemical | inhibition, % at 9.4 µM | 360,000 tested, 0.37% active | AID 651800;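 also: recombinant mutant TCR 2C K166C tagged with TAMRA read by polarization; 0% = receptor in buffer alone and 100% = receptor with positive control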
HTRA1 conf: confirmation of human HTRA1 inhibitors; shares compounds with HTRA1 inhibitor; recombinant HTRA1, FP-rhodamine activity-based probe, fluorescence polarization; inhibition, % at 5.96 µM; 1,600 tested, 66% active; AID 540248;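 active = mean inhibition over three repeats above a set limit taken from the earlier primary screen, cut at about 37% in these data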;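 also: 0% = HTRA1 with DMSO and 100% = wells lacking HTRA1; inhibitors block probe binding so polarization drops and inhibition rises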
BSA probe FL: BSA probe counter-screen for TCR-CD3 inhibitors. shares compounds with TCR-CD3 inh. inhibition, % at 9.4 µM. 1,200 tested, 10% active. TAMRA-labeled BSA probe fluorescence counterscreen. AID 652035; in the data active = inhibition above about 23%;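 also: 0% = buffer low control and 100% = reference high control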
TCR-CD3 conf: confirmation of human TCR-CD3 interaction inhibitors; shares compounds with TCR-CD3 inh; inhibition, % at 9.4 µM; 1,200 tested, 48% active; TAMRA-labeled TCR probe fluorescence binding assay; AID 652036
DDE Tn6 FP ctr: counter-screen hit for Tn6 peptide-fibrin DD(E) binding disruption. shares compounds with DDE Tn6 FP inh. TRITC-Tn6 fluorescence polarization displacement; 0% = median of compound wells, not DMSO. inhibition, % at 8.3 µM. 680 tested, 2% active;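 active = inhibition above the mean of test compounds lying between the control limits plus 3 SD of those, cut at about 14% in these data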;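 also: 0% = median of compound wells and 100% = wells with Aha-Tn7 blocking peptide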
DDE Tn6 confirm: confirmation of inhibitors of Tn6 binding to human fibrin DD(E); shares compounds with DDE Tn6 FP inh; FP displacement of TRITC-Tn6 peptide from DD(E); 0% = per-plate median of test wells; inhibition, % at 8.3 µM; 680 tested, 10% active; AID 720631;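 active = inhibition above the mean of compounds lying within the control limits plus 3 SD, cut at about 16% in these data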;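 also: 100% = high control wells holding a competing inhibitor peptide at 10 µM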
ABHD4 confirm: ABHD4 (mouse) inhibition, FP confirmation; shares compounds with ABHD4 inh; purified mABHD4, FP-Rh probe fluorescence polarization; inhibition, % at 8.92 µM; 1,800 tested, 55% active; AID 720658;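 active = mean inhibition across replicates above the hit cutoff set in the primary screen, cut at about 30% in these data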;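 also: 0% = wild-type ABHD4 with DMSO and 100% = catalytically dead S159A mutant with DMSO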
The depositor's hits bear a star. Rule as the data show it, unless noted: active = inhibition above about 19%; inactive = the rest.

Screening O=C(O)CCc1ccc(-c2ccccc2)n1NC(=O)c1cccs1 returned HTRA1 inhibitor -1, Tn7 DDE FP 3, ABHD4 inh 1, DDE Tn6 FP inh 1 and TCR-CD3 inh 0.
For O=C1[C@H]2[C@@H](c3ccc(F)cc3)N3C(=O)N(c4ccccc4)C(=O)[C@@]3(Cc3ccccc3)[C@H]2C(=O)N1C1CCCCC1 the results were HTRA1 inhibitor -20, Tn7 DDE FP -3, ABHD4 inh -5, DDE Tn6 FP inh 3 and TCR-CD3 inh -3.
COc1cccc(C(=O)COC(=O)C2CC3CCCC(C2)C3=O)c1 (stereo unspecified) was read as HTRA1 inhibitor -4, Tn7 DDE FP 4, ABHD4 inh 3, DDE Tn6 FP inh 5 and TCR-CD3 inh 2.
For Cc1ccc(OCC(=O)Nc2ccc3oc(=O)ccc3c2)cc1 the results were HTRA1 inhibitor 1, Tn7 DDE FP 2, ABHD4 inh -6, DDE Tn6 FP inh -2 and TCR-CD3 inh -2.
`CNc1ccc2c3c(cccc13)C(=O)N(C)C2=O` gave HTRA1 inhibitor 84*, Tn7 DDE FP -6, ABHD4 inh 103*, DDE Tn6 FP inh 47*, TCR-CD3 inh 83*, HTRA1 conf 75*, BSA probe FL 138*, TCR-CD3 conf 104*, DDE Tn6 FP ctr 53*, DDE Tn6 confirm 43* and ABHD4 confirm 119*.
CN(C1=C(N2CCCCC2)C(=O)c2ccccc2C1=O)c1ccccc1 was read as HTRA1 inhibitor 66*, Tn7 DDE FP -4, ABHD4 inh 38*, DDE Tn6 FP inh 3, TCR-CD3 inh -10, HTRA1 conf 75* and ABHD4 confirm 69*.
`CC1=NN(c2ccc(C)cc2)C(=O)/C1=C/c1ccc(-c2cc([N+](=O)[O-])ccc2O)o1` gave HTRA1 inhibitor 46*, Tn7 DDE FP -9, ABHD4 inh 31*, DDE Tn6 FP inh -7, TCR-CD3 inh -4, HTRA1 conf 53* and ABHD4 confirm 53*.
For O=C(O)COc1ccccc1C(Nc1ccccn1)c1cc(Cl)c2cccnc2c1O (stereo unspecified) the results were HTRA1 inhibitor 74*, Tn7 DDE FP 0, ABHD4 inh 33*, DDE Tn6 FP inh 2, TCR-CD3 inh 5, HTRA1 conf 84* and ABHD4 confirm 24.
For O=C(N/N=C/c1c(O)ccc2ccccc12)c1ccc(CO)nc1 the results were HTRA1 inhibitor 48*, Tn7 DDE FP -10, ABHD4 inh 23, DDE Tn6 FP inh -4, TCR-CD3 inh 34*, HTRA1 conf 46*, BSA probe FL -16 and TCR-CD3 conf 25*.
Screening COc1cc(/C=N\NC(=O)C2COc3ccccc3O2)cc(OC)c1O (stereo unspecified) returned HTRA1 inhibitor -3, Tn7 DDE FP 5, ABHD4 inh 6, DDE Tn6 FP inh -3 and TCR-CD3 inh 2.
O=C(O)/C=C\C(=O)Nc1ccc(N2CCN(c3ccc(Cl)c(Cl)c3)CC2)cc1 was read as HTRA1 inhibitor 57*, Tn7 DDE FP -2, ABHD4 inh 39*, DDE Tn6 FP inh 14, TCR-CD3 inh 30*, HTRA1 conf 5, BSA probe FL -3, TCR-CD3 conf 0 and ABHD4 confirm 22.
`NC(=S)Nc1cccc2cccnc12` gave HTRA1 inhibitor -1, Tn7 DDE FP 3, ABHD4 inh -4, DDE Tn6 FP inh 2 and TCR-CD3 inh 6.
Screening Cn1c2ccccc2c2cc(/C=N/NC(=O)c3cc(O)ccc3O)ccc21 returned HTRA1 inhibitor 64*, Tn7 DDE FP 5, ABHD4 inh 52*, DDE Tn6 FP inh -16, TCR-CD3 inh 43*, HTRA1 conf 64*, BSA probe FL -18, TCR-CD3 conf 23* and ABHD4 confirm 0.
Screening O=C1c2cc(O)cc(O)c2C(=O)c2c1cc(O)c([C@@H](CO)CCO)c2O returned HTRA1 inhibitor 39*, Tn7 DDE FP -7, ABHD4 inh 56*, DDE Tn6 FP inh -12, TCR-CD3 inh 6, HTRA1 conf 20 and ABHD4 confirm 51*.
O=C(N/N=C/c1ccc(Br)cc1)c1ccc(F)cc1 was read as HTRA1 inhibitor -3, Tn7 DDE FP -2, ABHD4 inh 3, DDE Tn6 FP inh -5 and TCR-CD3 inh 0.
`Cc1cc(C(=O)N/N=C/c2cc([N+](=O)[O-])ccc2O)c2ccccc2n1` gave HTRA1 inhibitor -7, Tn7 DDE FP 1, ABHD4 inh 6, DDE Tn6 FP inh 3 and TCR-CD3 inh 8.
Screening COc1ccc(-c2cc(=O)oc3c(O)c(O)ccc23)cc1 returned HTRA1 inhibitor 73*, Tn7 DDE FP -11, ABHD4 inh 27, DDE Tn6 FP inh -8, TCR-CD3 inh 21*, HTRA1 conf 86*, BSA probe FL -2 and TCR-CD3 conf 14.
`Cn1c2ccccc2c2ccc3c(c21)C(=O)C=CC3=O` gave HTRA1 inhibitor 40*, Tn7 DDE FP 0, ABHD4 inh 42*, DDE Tn6 FP inh 2, TCR-CD3 inh 8, HTRA1 conf 63* and ABHD4 confirm 72*.
`Oc1ccc(/C=N/N(Cc2ccccc2)c2ccccc2)c(O)c1O` gave HTRA1 inhibitor 68*, Tn7 DDE FP 4, ABHD4 inh 34*, DDE Tn6 FP inh 6, TCR-CD3 inh 10, HTRA1 conf 55* and ABHD4 confirm 46*.
Cc1cc(SCC(=O)N/N=C/c2ccc(O)c(O)c2)nc2ccccc12 was read as HTRA1 inhibitor 78*, Tn7 DDE FP -17, ABHD4 inh 35*, DDE Tn6 FP inh -3, TCR-CD3 inh 26*, HTRA1 conf 74*, BSA probe FL -10, TCR-CD3 conf 39* and ABHD4 confirm 31*.
O=c1[nH]c2ccccc2c2oc(CCl)nc12 was read as HTRA1 inhibitor -1, Tn7 DDE FP 3, ABHD4 inh 0, DDE Tn6 FP inh 0 and TCR-CD3 inh -3.
`Cc1cc2cc(CNC(=O)COc3ccccc3)ccc2n1C` gave HTRA1 inhibitor 45*, Tn7 DDE FP 3, ABHD4 inh 32*, DDE Tn6 FP inh 46*, TCR-CD3 inh 27*, HTRA1 conf 5, BSA probe FL 14, TCR-CD3 conf 9, DDE Tn6 FP ctr 4, DDE Tn6 confirm 9 and ABHD4 confirm -7.
